This is an account of results in ChEMBL document CHEMBL5154713, “Illuminating a Dark Kinase: Structure-Guided Design, Synthesis, and Evaluation of a Potent Nek1 Inhibitor and Its Effects on the Embryonic Zebrafish Pronephros” (J Med Chem, 2022).

Some results are limits rather than exact numbers.

Data set [1] deals with Serine/threonine-protein kinase Chk1 (Homo sapiens) (UniProt O14757). As to the kind of experiment: Inhibition of human full length recombinant CHK1 assessed as residual activity at 1 uM using KKKVSRSGLYRSPSMPENLNRPR as substrate incubated for 40 mins in presence of [gamma 33P]-ATP by radiometric scintillation counting assay relative to control. In a few lines: (§1)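 Commercial radiometric panel of 50 kinases. Each recombinant human kinase was tested at a single compound concentration of 1 μM. ATP was set within 15 μM of the apparent Km for ATP for each kinase. Residual activity is relative to control and is the mean of two independent experiments.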

Data set [2] addresses Inhibitor of nuclear factor kappa-B kinase subunit beta (Homo sapiens) (UniProt O14920). The data set can be described thus: Inhibition of recombinant human full length IKKbeta assessed as residual activity at 1 uM using peptide as substrate incubated for 40 mins in presence of [gamma 33P]-ATP by radiometric scintillation counting assay relative to control. Put shortly: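 Eurofins KinaseProfiler radiometric panel, compound at 1 μM, ATP at 10 μM or within 15 μM of apparent Km. For Nek1 (1−505): 8 mM MOPS pH 7.0, 0.2 mM EDTA, 250 μM peptide, 10 mM Mg acetate, [γ-33P]-ATP, 40 min at room temperature. Stopped with 0.5% phosphoric acid, filtermat spotting, scintillation counting. Mean of two independent experiments.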

Data set [3] concerns the target Serine/threonine-protein kinase Nek7 (Homo sapiens) (UniProt Q8TDX7). As to the kind of experiment: Inhibition of recombinant human NEK7 (2 to end residues) assessed as residual activity at 1 uM using FLAKSFGSPNRAYKK as substrate measured after 40 mins in presence of [gamma33P]ATP by radiometric scintillation counting method relative to control. Put shortly:
as §1

Data set [4] deals with Protein-tyrosine kinase 6 (Homo sapiens) (UniProt Q13882). The data set can be described thus: Inhibition of recombinant full length human BRK assessed as residual activity at 1 uM using poly(Glu, Tyr) 4:1 as substrate incubated for 40 mins in presence of [gamma-33ATP] by scintillation counting based radiometry assay relative to control. Put shortly:
as §1

Data set [5] addresses Inhibitor of nuclear factor kappa-B kinase subunit alpha (Homo sapiens) (UniProt O15111). The data set can be described thus: Inhibition of human full length recombinant IKKalpha assessed as residual activity at 1 uM using peptide as substrate incubated for 40 mins in presence of [gamma 33P]-ATP by radiometric scintillation counting assay relative to control. Put shortly: as §1

Data set [6] can be described thus: Toxicity in wild-type Zebrafish embryos assessed as effect on ordinary heartbeat at 0.05 to 30 uM measured upto 120 hrs. As to conditions: in vivo, dose 0.05-30 µM. The arrangement: species or system Danio rerio. Put shortly: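 Wild-type embryos, 15 per group with intact chorions, dosed at 6 hpf with 0.05–30 μM final concentrations in E3, diluted from a DMSO stock. Survival checked every 24 h by heartbeat over 120 h, and phenotypes assessed visually. At least triplicate, 5 replicates at 30 μM.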

The target of data set [7] is Interleukin-1 receptor-associated kinase 4 (Homo sapiens) (UniProt Q9NWZ3). The data set can be described thus: Inhibition of human full length IRAK4 assessed as residual activity at 1 uM using myelin basic protein as substrate incubated for 40 mins in presence of [gamma 33P]-ATP by radiometric scintillation counting assay relative to control. Put shortly:
as §1

Data set [8] has as its target Calcium/calmodulin-dependent protein kinase kinase 2 (Homo sapiens) (UniProt Q96RR4). As to the kind of experiment: Inhibition of human full length CAMKK2 assessed as residual activity at 1 uM using calmodulin as substrate incubated for 40 mins in presence of [gamma 33P]-ATP by radiometric scintillation counting assay relative to control. In a few lines: as §1
The target in data set [9] is Tyrosine-protein kinase ABL1 (Homo sapiens) (UniProt P00519). The data set can be described thus: Inhibition of human recombinant ABL (27 to end residues) assessed as residual activity at 1 uM using EAIYAAPFAKKK as substrate incubated for 40 mins in presence of [gamma33P-ATP] by radiometric scintillation counting analysis. In a few lines: as §1
For data set [10], the target named is Serine/threonine-protein kinase Nek6 (Homo sapiens) (UniProt Q9HC98). The data set can be described thus: Inhibition of human NEK6 (2 to end residues) assessed as residual activity at 1 uM using FLAKSFGSPNRAYKK as substrate incubated for 40 mins in presence of [gamma 33P]-ATP by radiometric scintillation counting assay relative to control. Put shortly: as §1

For the next data set, the species on record is Homo sapiens. As to the kind of experiment: Inhibition of recombinant full length human CK2alpha2 assessed as residual activity at 1 uM using RRRDDDSDDD as substrate incubated 40 mins in presence of [gamma-33ATP] by scintillation counting based radiometry assay relative to control. In a few lines: as §1

Sequence of Inhibitor of nuclear factor kappa-B kinase subunit alpha (Homo sapiens) (O15111 whole entry): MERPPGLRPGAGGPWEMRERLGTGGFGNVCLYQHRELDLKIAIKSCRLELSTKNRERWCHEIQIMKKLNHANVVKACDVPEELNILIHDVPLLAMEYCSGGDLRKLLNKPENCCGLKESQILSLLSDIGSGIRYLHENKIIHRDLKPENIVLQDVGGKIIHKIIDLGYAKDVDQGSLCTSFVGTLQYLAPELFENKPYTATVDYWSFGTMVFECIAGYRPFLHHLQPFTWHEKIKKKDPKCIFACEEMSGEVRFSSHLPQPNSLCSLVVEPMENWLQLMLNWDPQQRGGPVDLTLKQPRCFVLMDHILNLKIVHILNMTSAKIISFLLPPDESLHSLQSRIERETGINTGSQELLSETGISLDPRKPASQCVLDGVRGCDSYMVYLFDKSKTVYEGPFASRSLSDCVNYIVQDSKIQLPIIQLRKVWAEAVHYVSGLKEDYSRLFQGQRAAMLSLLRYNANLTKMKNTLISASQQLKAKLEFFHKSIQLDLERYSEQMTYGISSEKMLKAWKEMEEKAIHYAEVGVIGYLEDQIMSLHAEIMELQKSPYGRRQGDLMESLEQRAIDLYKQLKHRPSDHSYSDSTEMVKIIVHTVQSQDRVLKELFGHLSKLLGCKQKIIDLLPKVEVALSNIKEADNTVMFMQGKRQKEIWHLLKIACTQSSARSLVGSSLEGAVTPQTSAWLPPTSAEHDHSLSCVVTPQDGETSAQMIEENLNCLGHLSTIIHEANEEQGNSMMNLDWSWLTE
Sequence of Serine/threonine-protein kinase Nek7 (Homo sapiens) (Q8TDX7 whole entry, looked up): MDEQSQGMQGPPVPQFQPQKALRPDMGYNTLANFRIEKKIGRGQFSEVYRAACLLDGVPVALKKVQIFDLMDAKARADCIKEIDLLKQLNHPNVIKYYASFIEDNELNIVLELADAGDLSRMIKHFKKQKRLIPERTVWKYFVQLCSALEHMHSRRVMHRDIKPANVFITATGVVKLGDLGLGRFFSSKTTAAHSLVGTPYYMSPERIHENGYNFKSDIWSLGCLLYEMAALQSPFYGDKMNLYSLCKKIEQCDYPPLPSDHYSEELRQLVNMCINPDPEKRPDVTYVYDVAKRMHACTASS
Sequence of Tyrosine-protein kinase ABL1 (Homo sapiens) (P00519 whole entry): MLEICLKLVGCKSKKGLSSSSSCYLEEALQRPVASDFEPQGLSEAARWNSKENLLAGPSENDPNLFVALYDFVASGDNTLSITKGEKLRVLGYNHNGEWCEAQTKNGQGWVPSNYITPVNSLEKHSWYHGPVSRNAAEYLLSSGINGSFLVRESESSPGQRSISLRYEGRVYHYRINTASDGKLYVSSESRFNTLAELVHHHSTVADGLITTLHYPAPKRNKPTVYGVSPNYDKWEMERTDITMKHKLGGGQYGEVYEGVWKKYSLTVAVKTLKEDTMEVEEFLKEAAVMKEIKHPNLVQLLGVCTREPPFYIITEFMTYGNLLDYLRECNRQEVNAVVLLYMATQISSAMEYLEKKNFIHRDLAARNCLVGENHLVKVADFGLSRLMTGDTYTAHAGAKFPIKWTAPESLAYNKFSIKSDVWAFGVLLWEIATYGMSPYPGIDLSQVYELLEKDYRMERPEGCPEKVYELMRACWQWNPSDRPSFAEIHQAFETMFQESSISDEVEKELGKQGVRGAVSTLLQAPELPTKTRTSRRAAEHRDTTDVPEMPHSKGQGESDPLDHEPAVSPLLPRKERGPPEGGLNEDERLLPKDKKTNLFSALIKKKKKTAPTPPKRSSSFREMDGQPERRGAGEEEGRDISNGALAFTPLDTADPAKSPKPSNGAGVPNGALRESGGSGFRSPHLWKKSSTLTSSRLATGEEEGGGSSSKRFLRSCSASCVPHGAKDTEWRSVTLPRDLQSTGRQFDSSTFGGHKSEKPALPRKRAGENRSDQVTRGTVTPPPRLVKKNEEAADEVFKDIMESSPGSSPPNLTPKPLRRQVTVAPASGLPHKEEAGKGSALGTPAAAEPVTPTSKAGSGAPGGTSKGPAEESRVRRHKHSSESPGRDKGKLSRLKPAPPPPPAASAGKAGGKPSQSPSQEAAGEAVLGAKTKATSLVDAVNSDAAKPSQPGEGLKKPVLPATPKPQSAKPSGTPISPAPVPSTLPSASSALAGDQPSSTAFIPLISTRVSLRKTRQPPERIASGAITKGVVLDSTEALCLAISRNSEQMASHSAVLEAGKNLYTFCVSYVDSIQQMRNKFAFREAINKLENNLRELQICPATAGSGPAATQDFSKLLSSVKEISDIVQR
Sequence of Inhibitor of nuclear factor kappa-B kinase subunit beta (Homo sapiens) (O14920 whole entry): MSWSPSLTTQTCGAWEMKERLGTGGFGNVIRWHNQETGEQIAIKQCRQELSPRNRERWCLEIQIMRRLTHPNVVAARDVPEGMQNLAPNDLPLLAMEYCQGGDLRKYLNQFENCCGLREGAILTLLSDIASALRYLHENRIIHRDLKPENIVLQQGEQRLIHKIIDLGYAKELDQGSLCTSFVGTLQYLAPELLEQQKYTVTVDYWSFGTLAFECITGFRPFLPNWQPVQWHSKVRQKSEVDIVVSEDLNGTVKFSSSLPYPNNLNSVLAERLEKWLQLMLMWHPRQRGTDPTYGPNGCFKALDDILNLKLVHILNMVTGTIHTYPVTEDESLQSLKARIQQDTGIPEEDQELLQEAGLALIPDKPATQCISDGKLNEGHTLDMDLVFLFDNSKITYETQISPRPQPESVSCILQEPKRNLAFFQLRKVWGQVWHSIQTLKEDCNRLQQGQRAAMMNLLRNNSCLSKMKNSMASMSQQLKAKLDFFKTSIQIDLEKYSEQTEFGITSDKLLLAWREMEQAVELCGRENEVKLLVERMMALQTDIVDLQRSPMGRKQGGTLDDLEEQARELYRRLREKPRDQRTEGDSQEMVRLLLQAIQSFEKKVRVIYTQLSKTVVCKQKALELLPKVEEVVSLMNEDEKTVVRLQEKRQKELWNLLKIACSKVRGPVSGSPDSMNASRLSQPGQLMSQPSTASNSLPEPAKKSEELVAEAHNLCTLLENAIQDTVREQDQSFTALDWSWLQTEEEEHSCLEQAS
Sequence of Serine/threonine-protein kinase Nek6 (Homo sapiens) (Q9HC98 whole entry): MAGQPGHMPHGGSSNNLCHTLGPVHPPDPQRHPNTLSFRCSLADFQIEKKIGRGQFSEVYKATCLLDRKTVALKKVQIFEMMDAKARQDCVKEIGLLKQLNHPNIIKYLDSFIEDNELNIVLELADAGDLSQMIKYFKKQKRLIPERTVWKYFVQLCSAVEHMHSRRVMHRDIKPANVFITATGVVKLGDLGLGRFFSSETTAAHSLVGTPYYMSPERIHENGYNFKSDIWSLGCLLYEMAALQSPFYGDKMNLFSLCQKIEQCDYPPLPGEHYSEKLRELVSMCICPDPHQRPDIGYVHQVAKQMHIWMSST
Sequence of Calcium/calmodulin-dependent protein kinase kinase 2 (Homo sapiens) (Q96RR4 2-588 limits assumed): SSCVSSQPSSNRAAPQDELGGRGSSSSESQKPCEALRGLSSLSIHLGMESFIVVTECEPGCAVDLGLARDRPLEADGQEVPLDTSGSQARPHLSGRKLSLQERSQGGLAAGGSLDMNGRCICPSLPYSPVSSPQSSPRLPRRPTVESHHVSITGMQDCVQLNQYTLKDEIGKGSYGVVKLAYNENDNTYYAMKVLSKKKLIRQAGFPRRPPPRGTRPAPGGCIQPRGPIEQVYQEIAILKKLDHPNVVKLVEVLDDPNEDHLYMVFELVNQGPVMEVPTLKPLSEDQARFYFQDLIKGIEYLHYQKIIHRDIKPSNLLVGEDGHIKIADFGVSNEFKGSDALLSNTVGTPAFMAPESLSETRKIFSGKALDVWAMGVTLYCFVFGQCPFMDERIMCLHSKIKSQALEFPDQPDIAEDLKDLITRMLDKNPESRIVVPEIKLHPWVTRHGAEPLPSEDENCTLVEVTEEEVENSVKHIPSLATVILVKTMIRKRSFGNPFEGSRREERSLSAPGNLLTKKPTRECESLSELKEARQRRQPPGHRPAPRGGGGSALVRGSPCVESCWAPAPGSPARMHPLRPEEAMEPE
Sequence of Protein-tyrosine kinase 6 (Homo sapiens) (Q13882 whole entry, looked up): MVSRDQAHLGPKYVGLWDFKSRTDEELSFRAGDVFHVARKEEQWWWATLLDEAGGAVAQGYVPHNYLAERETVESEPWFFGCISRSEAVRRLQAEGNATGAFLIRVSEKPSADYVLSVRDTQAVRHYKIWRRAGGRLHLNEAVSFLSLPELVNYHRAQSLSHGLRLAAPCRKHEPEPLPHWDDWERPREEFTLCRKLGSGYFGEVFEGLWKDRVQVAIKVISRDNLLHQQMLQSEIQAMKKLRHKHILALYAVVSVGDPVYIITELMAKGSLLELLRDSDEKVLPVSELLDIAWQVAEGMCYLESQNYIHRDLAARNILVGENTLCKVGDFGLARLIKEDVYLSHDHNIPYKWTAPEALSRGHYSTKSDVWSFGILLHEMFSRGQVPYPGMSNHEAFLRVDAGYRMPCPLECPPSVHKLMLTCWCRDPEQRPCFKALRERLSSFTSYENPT
Sequence of Interleukin-1 receptor-associated kinase 4 (Homo sapiens) (Q9NWZ3 whole entry): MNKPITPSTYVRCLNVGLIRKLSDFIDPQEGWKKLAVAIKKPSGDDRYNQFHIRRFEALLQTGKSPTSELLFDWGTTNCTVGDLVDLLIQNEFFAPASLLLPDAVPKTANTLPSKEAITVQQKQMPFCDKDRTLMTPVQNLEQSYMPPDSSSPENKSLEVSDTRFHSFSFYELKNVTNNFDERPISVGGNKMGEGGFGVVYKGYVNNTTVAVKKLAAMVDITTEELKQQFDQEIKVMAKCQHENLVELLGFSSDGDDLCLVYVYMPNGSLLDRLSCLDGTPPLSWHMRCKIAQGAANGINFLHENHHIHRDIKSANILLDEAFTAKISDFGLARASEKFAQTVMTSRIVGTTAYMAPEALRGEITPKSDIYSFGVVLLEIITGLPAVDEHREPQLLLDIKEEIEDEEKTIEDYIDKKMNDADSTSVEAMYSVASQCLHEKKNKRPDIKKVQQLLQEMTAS

Regarding `O=S(=O)(N[C@@H](CO)Cc1c[nH]c2ccccc12)c1ccc(-c2ccnc3[nH]ccc23)cc1`, the Activity in data set [1] is more than 75%; in [2], 36.1%; in data set [3], more than 75%; in data set [4], more than 75%; in data set [5], less than 75%; in data set [6], “Non-Toxic”. Further, the Activity (in data set [7]; in data set [8]; in data set [9]; in [10]; in the data set listed under Homo sapiens) was more than 75% each time.
